This passage reports IC50 and inhibition results from ChEMBL document CHEMBL2424538, “Synthesis, resolution, and biological evaluation of atropisomeric (aR)- and (aS)-16-methyllamellarins N: unique effects of the axial chirality on the selectivity of protein kinases inhibition” (J Med Chem, 2013).

Structures are written as SMILES. The source made the active and inactive calls. No cut-off for these calls is given here.

Experiment [1] can be described thus: Cytotoxicity against human SH-SY5Y cells after 72 hrs by MTS assay. Format: functional, cell-based. In short, it runs like this:
(§1)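 Neuroblastoma cells grown in DMEM with 2 mM L-glutamine, antibiotics and 10% FCS; viability read by MTS reduction. Triplicate assays, values within 10%. IC50 estimated graphically from dose−response curves of at least six inhibitor concentrations.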
On the technique in general: Formazan colour is commonly taken as a measure of viable cells.

Experiment [2] can be described thus: Inhibition of M-phase starfish oocytes CDK1/cyclin B using [gamma-33P]ATP after 30 mins. Details: species or system Marthasterias glacialis. The following applies: oocyte. The essentials:
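CDK1/cyclin B extracted from oocytes in homogenization buffer, affinity-purified on p9CKShs1-Sepharose and eluted with free p9CKShs1. Activity measured in buffer C with 1 mg/mL histone H1 and 15 μM [γ-33P]ATP, 30 min at 30 °C. Read-out: 33P captured on P81 phosphocellulose by scintillation counting; blank subtracted; activity as % of uninhibited control; DMSO controls.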

Experiment [3] concerns the target Dual specificity tyrosine-phosphorylation-regulated kinase 1A (Homo sapiens, UniProt Q13627). The experiment can be described thus: Inhibition of human recombinant DYRK1A expressed in Escherichia coli using [gamma-33P]ATP after 30 mins. The essentials:
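Enzyme (DYRK1A GST fusion purified on glutathione-agarose) assayed like CDK1/cyclin B: buffer C, 1 mg/mL histone H1, 15 μM [γ-33P]ATP, 30 min at 30 °C, P81 filter capture, scintillation counting, % of activity without inhibitor.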

Experiment [4] deals with Glycogen synthase kinase-3 (Sus scrofa, UniProt B2LUN4+I6LNT8). The experiment can be described thus: Inhibition of porcine brain GSK-3alpha/beta using GS-1 peptide and [gamma-33P]ATP as substrate after 30 mins. In short, it runs like this: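 GSK-3α/β purified on immobilized axin, diluted 1/100 in 1 mg/mL BSA with 10 mM DTT. Substrate GS-1 phosphopeptide (5 μL of 4 μM), buffer A pH 7.5, 15 μM [γ-33P]ATP, 30 min at 30 °C. Radioactivity on P81 paper counted; blank subtracted; results as % of activity without inhibitor.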

In experiment [5] the test system is HeLa. Description: Cytotoxicity against human HeLa cells after 72 hrs by colony formation assay. The class given is functional, cell-based. In short, it runs like this: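 HeLa cells, 100−150 per well, cultured 72 h at 37 °C under 5% CO2 with varying compound concentrations in MEM with 10% fetal calf serum plus penicillin/streptomycin. Colonies (clusters of ≥40 cells) counted after methylene blue staining. Duplicates, at least four concentrations; IC50 by least-squares fit to logarithm-probit analysis.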

For experiment [6], the species on record is Bos taurus. The experiment can be described thus: Inhibition of calf thymus DNA topoisomerase 1-mediated relaxation of supercoiled pBR322 plasmid DNA at 50 uM 30 mins by ethidium bromide staining.
Experiment [7] in a line: Inhibition of porcine brain CK1delta/epsilon using CKS peptide and [gamma-33P]ATP as substrate after 30 mins. The arrangement: species or system Sus scrofa. The essentials: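 CK1δ/ε affinity-purified on immobilized axin fragment. Reaction captured on P81 phosphocellulose, washed in 1% phosphoric acid, scintillation counted; blanks subtracted; activity as % of no-inhibitor control, DMSO controls.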

The test system of experiment [8] is IMR-32. Description: Cytotoxicity against human IMR32 cells after 72 hrs by MTS assay. The class given is functional, cell-based. Particulars: IMR-32, 72 h. The essentials:
as §1

A word on the IC50: it is the midpoint of a concentration-inhibition curve. Regarding `COc1ccc(-c2c3c4cc(OC)c(O)cc4oc(=O)c3n3ccc4cc(O)c(OC)cc4c23)cc1O`, the IC50 is 40 nM in experiment [1]; 70 nM in experiment [2]; 35 nM in experiment [3]; 5 nM in experiment [4]; 32 nM in experiment [5]; > 10000 nM in experiment [7]. This compound also registered an IC50 in experiment [8] of 19 nM. The inhibition entry in experiment [6] was “Active”.

For the compound `CC[C@@]1(O)C(=O)OCc2c1cc1n(c2=O)Cc2cc3ccccc3nc2-1`, the inhibition entry in experiment [6] was “Active”.

As to `COc1cc(-c2c3c4cc(OC)c(O)cc4oc(=O)c3n3ccc4cc(O)c(OC)cc4c23)ccc1O`, the inhibition entry in experiment [6] was “Active”.
